Results taken from PMC4452166 (Cancer Science, 2015).

What was measured:
[1] = in vivo; cited from earlier work
[2] = test system: PEER cells; assay: MTT cytotoxicity assay, PEER; assay type: cell-based, human; details: read-out: IC50 (cytotoxicity), 48 h
Procedure, shortened: (§1)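 Leukemia lines kept in RPMI medium with 10% FBS and antibiotics, 37°C, 5% CO2. Cells plated directly with test compound and incubated 48 h at 37°C. MTT added for 4 h; formazan dissolved overnight at room temperature in extraction solution (40% dimethylformamide, 2% acetic acid, 0.03 M HCl, 20% SDS); OD 570 nm. Means ± SD, n = 3.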

[3] = test system: Jurkat cells; assay: Jurkat xenograft model in SCID mice; assay type: in vivo; details: for tumor weight vs vehicle: day 35 after inoculation; for Survival: tumor-bearing SCID mice
Procedure, shortened: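 Six-week-old female SCID mice inoculated s.c. with 5 × 10^7 Jurkat cells. From day 20, mice received saline vehicle, test compound 13 mg/kg (13 μmol/kg) or CdCl2 3 mg/kg (13 μmol/kg) i.p. three times weekly for 2 weeks, n = 5 per group. Body weight and tumor size taken three times weekly; volume = long × short² × 1/2. Killed on day 35; tumors, liver, kidney, spleen and lung weighed. Student's t-test.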

[4] = test system: HPB-ALL cells; assay: Western blot of activated caspase-3 and cleaved PARP, HPB-ALL; assay type: cell-based, human; details: 50 μM, 24 h
Procedure, shortened: (§2)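 Leukemia cells treated with test compound for 24 h. Equal protein run on reducing SDS-PAGE and transferred to PVDF. Blocked in 1% skim milk; probed for activated caspase-3, cleaved PARP and β-actin; peroxidase secondary antibody; ECL detection.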

[5] = test system: low TC4ATS-Cd-sensitive leukemia cell lines and epithelia-derived cell lines except for HEK293; assay type: cell-based, human; details: 50 μM, 24 h, western blot
[6] = test system: JKT-beta-del cells; assay: MTT cytotoxicity assay, JKT-beta-del; assay type: cell-based, human; details: read-out: IC50 (cytotoxicity), 48 h
Procedure, shortened: as §1

[7] = test system: TE4 cells; assay: MTT cytotoxicity assay, TE4; assay type: cell-based, human; details: for IC50: read-out: IC50 (cytotoxicity), TE4, 48 h
Procedure, shortened: (§3)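 Human epithelia-derived lines grown in 10% FBS media at 37°C, 5% CO2: FLC-4 in DMEM/F12, MCF7 in Eagle's MEM + 10 μg/mL insulin, HCT116 in McCoy's 5A, AGS/HEK293 in DMEM, TE4 in RPMI. Cells seeded 24 h before test compound, then exposed 48 h at 37°C. MTT 4 h; overnight solubilisation (DMF/acetic acid/HCl/SDS); OD 570 nm. n = 3. IC20 reported as maximum tolerated concentration.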

[8] = test system: MCF7 cells; assay: MTT cytotoxicity assay, MCF7; assay type: cell-based, human; details: for IC50: read-out: IC50 (cytotoxicity), MCF7, 48 h
Procedure, shortened: as §3

[9] = test system: Jurkat cells; assay: MTT cytotoxicity assay, Jurkat; assay type: cell-based, human; details: read-out: IC50 (cytotoxicity), 48 h
Procedure, shortened: as §1

[10] = test system: HL-60 cells; assay: MTT cytotoxicity assay, HL-60; assay type: cell-based, human; details: read-out: IC50 (cytotoxicity), HL-60, 48 h
Procedure, shortened: as §1

[11] = test system: HEK293 cells; assay: MTT cytotoxicity assay, HEK293; assay type: cell-based, human; details: for IC50: read-out: IC50 (cytotoxicity), HEK293, 48 h
Procedure, shortened: as §3

[12] = test system: HUT78 cells; assay: MTT cytotoxicity assay, HUT78; assay type: cell-based, human; details: read-out: IC50 (cytotoxicity), HUT78, 48 h
Procedure, shortened: as §1

[13] = test system: AGS cells; assay: MTT cytotoxicity assay, AGS; assay type: cell-based, human; details: for IC50: read-out: IC50 (cytotoxicity), 48 h
Procedure, shortened: as §3

[14] = test system: HPB-ALL cells; assay: MTT cytotoxicity assay, HPB-ALL; assay type: cell-based, human; details: read-out: IC50 (cytotoxicity), 48 h
Procedure, shortened: as §1

[15] = test system: HCT116 cells; assay: MTT cytotoxicity assay, HCT116; assay type: cell-based, human; details: for IC50: read-out: IC50 (cytotoxicity), HCT116, 48 h
Procedure, shortened: as §3

[16] = test system: FLC-4 cells; assay: MTT cytotoxicity assay, FLC-4; assay type: cell-based, human; details: for IC50: read-out: IC50 (cytotoxicity), FLC-4, 48 h
Procedure, shortened: as §3

[17] = test system: caspase-3 in Jurkat cells; assay: Caspase-3 activity assay with fluorogenic substrate in cell lysates; assay type: cell-based, human; details: Ac-DEVD-MCA substrate
[18] = test system: Jurkat cells; assay: Western blot of activated caspase-3 and cleaved PARP, Jurkat; assay type: cell-based, human; details: 24 h
Procedure, shortened: as §2

[19] = test system: Jurkat cells; assay: Lactate dehydrogenase; assay type: cell-based, human; details: 48 h
[20] = 13 μmol/kg i.p. three times weekly for 2 weeks

Row | Molecule | IC50 [2] [µM] | renal atrophy (relative kidney weight) [3, 20] | tumor weight vs vehicle [3, 20] | Survival [3, 20] | caspase-3 activation and cleavage of PARP [4] | apoptotic events (caspase-3 activation, PARP cleavage) [5] | IC50 [6] [µM] | IC50 [7] [mM] | IC50 [8] [mM] | IC50 [9] [µM] | IC50 [10] [µM] | IC50 [11] [µM] | IC50 [12] [µM] | IC50 [13] [µM] | IC50 [14] [µM] | IC50 [15] [µM] | IC50 [16] [mM] | also measured
1 | O=S(=O)(O)c1cc2c(O)c(c1)Cc1cc(S(=O)(=O)O)cc(c1O)Cc1cc(S(=O)(=O)O)cc(c1O)Cc1cc(S(=O)(=O)O)cc(c1O)C2 [C4ATS, p-tetrasulfonated calix[4]arene] |  |  |  |  |  |  |  |  |  |  |  |  |  |  |  |  |  | dose without toxic effects, acute toxicity [1]: ≥ 100 mg/kg
2 | [Cl][Cd][Cl] [CdCl2, Cadmium chloride, reference compound] | 28 | notably induced renal atrophy | non-significant decrease | 3/5 | induced | not elicited | 30 | 0.129 | 0.036 | 6.5 | 27 | 1.9 | 25 | 60 | 9.8 | 47 | 0.106 | 
3 | cadmium-coordinated thiacalix[4]arene tetrasulfate [TC4ATS-Cd] | 144 | no significant atrophy | significantly lower | 5/5 | induced | not elicited | 275 | 2.13 | 2.21 | 6.9 | 81 | 15 | 35 | 947 | 17 | 1500 | 2.45 | caspase-3 proteolytic activity [17]: increased its proteolytic activity; body weight changes vs vehicle [3, 20]: no significant difference; tumor growth of Jurkat cells ([3]; 13 mg/kg, xenograft model in mice): significantly suppressed; IC20 ([7]; read-out: maximum tolerated concentration (=IC20 value), TE4, 48 h): 454 µM; IC20 ([8]; read-out: maximum tolerated concentration (=IC20 value), MCF7, 48 h): 1.33 mM; cleavage of PARP [18]: consistently and markedly upregulated; levels of activated caspase-3 protein [18]: upregulated; IC20 ([11]; read-out: maximum tolerated concentration (=IC20 value), HEK293, 48 h): 6.8 µM; LDH release [19]: increased LDH release from Jurkat cells in a dose-dependent manner; IC20 ([13]; read-out: maximum tolerated concentration (=IC20 value), 48 h): 505 µM; IC20 ([15]; read-out: maximum tolerated concentration (=IC20 value), HCT116, 48 h): 280 µM; IC20 ([16]; read-out: maximum tolerated concentration (=IC20 value), FLC-4, 48 h): 667 µM
